Mot1-301 SUMO: SUMOylation pathway inhibition by Mot1-301 growth rescue; growth rescue, % at 18.8 µM; S. cerevisiae Mot1-301 growth rescue, ATP luminescence, 38.5C; percent above DMSO median, 100 means doubled; 320,000 tested, 1% active;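 active = every valid replicate shows activation above 250% relative to neutral control wells; inactive = the rest, any valid replicate at or below 250%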;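 note: OY570 slx delta 5 strain wells were the positive control but not used for scaling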
C2C12 statin: suppressors of simvastatin-induced myotoxicity in C2C12 myotubes; ATP luminescence, 48 h; scaled: DMSO 0, geranylgeraniol control 100; rescue of ATP level, % at 7.49 µM; 330,000 tested, 0.78% active;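 active = mean ATP rescue above about 67%, or every replicate alone reaching that limit, limit read from the data, passing the limit was not always enough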;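 note: myotubes were challenged with 10 µM simvastatin during compound exposure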
Cneo AK release: Cryptococcus neoformans lysis via adenylate kinase release; AID 651654; C. neoformans lysis, adenylate kinase release luminescence, 4 h; normalised: neutral wells 0, clomiphene wells 100; 360,000 tested, 0.2% active; lysis activity, % at 15 µM;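 active = mean lysis activity across replicates of at least 80%, whatever share of replicates individually reach that level; inactive = mean lysis activity below 80%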
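Assay system: Cryptococcus neoformans yeast cells / Dosing: single-point compound dose / Timing: 4 h at 37 °C static, read 1 h later / Measured by: luminescence of released adenylate kinase using an AK detection reagent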
* = called active by the depositor; · = no result shown. The list is not random: actives were taken first. Their share in the collection is about 1.5%.

SMILES	Mot1-301 SUMO	C2C12 statin	Cneo AK release
COc1ccc(NC(=O)Nc2ccc3c(c2)C(=O)N([C@@H](C)CO)C[C@@H](C)[C@@H](CN(C)S(=O)(=O)c2ccc(F)cc2)OCCCC[C@H](C)O3)cc1	·	·	0
CCOc1ccc(S(=O)(=O)N2CCCCC2)cc1NC(=O)C1CCCC1	·	-4	0
COc1ccccc1C(=O)NCC(=O)OC(C)C(=O)NC1CCCCC1C (centres undefined)	-15	18	3
N#CC1=C(N)N(c2ccccc2)C(=O)C1	-18	106*	-3
O=C(CSc1nnc2c(n1)[nH]c1ccc(F)cc12)OCc1ccccc1	8	85*	0
COc1ccc(CNC(=O)C[C@H]2C[C@H]3c4cc(NS(C)(=O)=O)ccc4O[C@H]3[C@H](CO)O2)cc1	·	3	12
Cc1sc(NC(=O)c2ccccc2F)c(CN2CCCCC2)c1C	-19	·	·
CC1CCN(S(=O)(=O)c2ccc3ccccc3c2)CC1	32	153*	-3
N#Cc1ccccc1NC(=O)CSc1ccc([N+](=O)[O-])cn1	-12	-14	·
C/C=C/c1cnc2c(c1)C(=O)N([C@@H](C)CO)C[C@H](C)[C@@H](CN(C)C(=O)NC1CCCCC1)O2	·	18	9
CN(C)C(=O)C[C@H]1CC[C@H](NC(=O)C2CCOCC2)[C@@H](CO)O1	·	-11	-13
O=C(Nc1nc2c(s1)CCCC2)c1ccc(S(=O)(=O)N2CCCc3ccccc32)cc1	-12	·	0
O=C(O)CC/C(=N\Nc1ccc([N+](=O)[O-])cc1)c1ccccc1	367*	12	5
COCCN1Cc2cccc(C(=O)Nc3ccc(-c4nc5ccccc5[nH]4)cc3)c2C1=O	689*	·	-9
Cc1ccc(S(=O)(=O)NCC[C@H]2CC[C@H](NC(=O)c3cccc(F)c3)[C@H](CO)O2)cc1	·	2	11
COc1ccccc1CNC(=O)C[C@H]1CC[C@H]2[C@@H](COc3ccc(NC(C)=O)cc3C(=O)N2C)O1	·	-20	-1
CSc1nc(NC(C)=O)nc(C)c1Cl	·	147*	0
C[C@H](CO)N1C[C@H](C)[C@H](CN(C)CC2CC2)Oc2cc(-c3cccc(F)c3)ccc2S1(=O)=O	·	4	0
C[C@@H]1CCCCO[C@@H](CN(C)CC2CCCCC2)[C@H](C)CN([C@H](C)CO)C(=O)c2cc(NS(=O)(=O)c3ccc(F)cc3)ccc2O1	·	-34	55
O=C(/C=C/c1ccccc1Cl)NCc1ccccc1	3	145*	-4
Cc1nn(C)cc1NC(=O)C[C@@H]1CC[C@@H]2[C@@H](COc3ccc(NC(=O)Nc4cccc(Cl)c4)cc3C(=O)N2C)O1	·	-5	0
COc1ccc(CNC(=O)C[C@@H]2CC[C@@H](NC(=O)c3cccc(F)c3)[C@H](CO)O2)cc1	·	-3	10
O=C(/C=C/c1ccccc1Cl)NCCc1ccccc1	6	-49	-1
COc1cccc(C#Cc2cnc3c(c2)C(=O)N([C@H](C)CO)C[C@H](C)[C@@H](CN(C)C)O3)c1	·	24	2
COc1ccc(-c2cnc3c(c2)C(=O)N([C@H](C)CO)C[C@H](C)[C@H](CN(C)S(=O)(=O)c2cccc(OC)c2)O3)cc1	·	36	·
SMILES	Mot1-301 SUMO	C2C12 statin	Cneo AK release
ONC(=Nc1ccccc1)C(=Nc1ccccc1)NO	-9	86*	-1
Cn1nc(C(C)(C)C)cc1C(=O)NNC(=O)c1ccc(C(F)(F)F)cc1	304*	-2	·
Cc1ccc(NC(=O)c2nc[nH]c2C(=O)N2CCc3ccccc3C2)cc1	-10	-13	4
CCCC#Cc1cnc2c(c1)C(=O)N([C@H](C)CO)C[C@H](C)[C@@H](CN(C)C(=O)C1CCCCC1)O2	·	21	·
C[C@@H]1CN([C@H](C)CO)C(=O)Cc2cc(NC(=O)Nc3cccc4ccccc34)ccc2O[C@@H]1CN(C)Cc1ccc(Oc2ccccc2)cc1	·	-63	1
Cc1ccc(-c2c3c(=O)n(C)c(=O)n(C)c3cn2Cc2cccnc2)cc1	221	9	1
CN(C)N1C(=O)CC(C)(c2ccc([N+](=O)[O-])cc2)C1=O (centres undefined)	-2	114*	0
COc1ccc(C)cc1S(=O)(=O)NC1CCCCCC1	-13	7	-1
OC[C@H]1[C@H](c2ccc(C#CC3(O)CCCC3)cc2)[C@H]2CN(Cc3ccncc3)CCCCN21	·	·	-2

Bioassay records (PubChem BioAssay)
